# Results: the EternaBench riboswitch data
# Test system: MS2 coat protein
# Assay: apparent Kd, MS2 coat protein; higher = weaker binding; RNA-MaP array; FMN 200 µM where present
# Summary of the method: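 Binding was read on Illumina sequencing-chip clusters where stalled E. coli RNA polymerase had transcribed each design. A titration of SNAP-549-labelled MS2 coat protein began at 0.7 or 1.5 nM and doubled to 3 µM, once without ligand and once with constant ligand, in 100 mM Tris-HCl pH 7.5, 80 mM KCl, 4 mM MgCl2, BSA, DTT, yeast tRNA and Tween-20. The apparent Kd is the median of filtered per-cluster binding-curve fits, based on green signal normalised to red-channel RNA signal and control-cluster median Fmax.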
# [1] = designed as: OFF switch for flavin mononucleotide, no ligand
# [2] = ligand present: flavin mononucleotide, designed as: OFF switch for flavin mononucleotide
# [3] = designed as: ON switch for flavin mononucleotide, no ligand
# [4] = ligand present: flavin mononucleotide, designed as: ON switch for flavin mononucleotide
sequence,measurement,setting,value
ACAUGAGGAUCACCCAUGUGAUGAUCUUCCAUGUCAUAUUUCAGAAGGCACGCAUGUUUAAUGAGUGAGGAUAUGGAAUAUGCG,apparent Kd,[1],802 nM
same,apparent Kd,[2],553 nM
GUAAUUAAGAGAGGAUAUUGACAUGAGGAUCACCCAUGUAUUUGGGAGUGUUUACUGAAUUCUUACGAGAAGGCUUUUAAAUAC,apparent Kd,[1],89.2 nM
same,apparent Kd,[2],178 nM
UCAUUUACCACAGGAUAUAUUCAUAUACAGUUGUUUGGCUCUUACAUGUUAGUAGAAGGGUGCAACAUGAGGAUCACCCAUGUA,apparent Kd,[3],298 nM
same,apparent Kd,[4],163 nM
GUUAGUUAAGGAUAUACAGGGAGCUGCGGCGUCUCGCCGCAACAUGAGGAUCACCCAUGUAGAAGGUAGCCGUU,apparent Kd,[1],76.4 nM
same,apparent Kd,[2],121 nM
CGGCACGCAGGAUAUGCCUUUGAGUACAUGAGGAUCACCCAUGUCUUCACCCUCAUUAGGGCAGAAGGGCGAUAUC,apparent Kd,[1],24.4 nM
same,apparent Kd,[2],32.2 nM
CUCAUGUAAGGAUAUCAGUAGUAAAAAAAUAAAAUUACUACUGAGAAGGUACAUGAGGAUCACCCAUGUAUCUU,apparent Kd,[1],84.8 nM
same,apparent Kd,[2],72.5 nM
ACAUGAGGAUCACCCAUGUGAAACCAAUGGCUGACUUUGAGCUAGGAUAUUUGUGCAUAUCAAACAAAGAAGGAGCAUUACUGG,apparent Kd,[1],41.1 nM
same,apparent Kd,[2],37.9 nM
GUGUACGUAGGAUAUGCUGGAAUCUAGCGAAGCUAGGUUCCACAUGAGGAUCACCCAUGUAGAAGGGCGUACAC,apparent Kd,[1],182 nM
same,apparent Kd,[2],47.1 nM
CCUCAGUAAGGAUAUCAGCUUAUAGAGUUGGUAAUGAGAGCUGAGAAGGUACAUGAGGAUCACCCAUGUUAGUU,apparent Kd,[1],21.8 nM
same,apparent Kd,[2],57.3 nM
AGCCUACAUGAGGAUCACCCAUGUCAGGAUAUCUCGCGACAUGUCAAGUUCACGUUGCAGAGAAGGGACUCGGG,apparent Kd,[1],56.6 nM
same,apparent Kd,[2],63.6 nM
GGGCCACAUGAGGAUCACCCAUGUAAACCCGUGCUCAGGGCACAGGAUAUGGGCCUGGAUUAGGCCCAGAAGGGUGGUCUGGCC,apparent Kd,[3],29.4 nM
same,apparent Kd,[4],10.6 nM
GCUUGAGCAGGAUAUACAAGCUUGAGCUGAAAAGUUCGAGUACAUGAGGAUCACCCAUGUAGAAGGGUUCGAGU,apparent Kd,[1],27.5 nM
same,apparent Kd,[2],32.3 nM
GGUACCAACACAGGAUAUGCUAUCCUUUGGGUAGCAGAAGGGUGAAACAUGAGGAUCACCCAUGUGGUGCCAGGGCGUGAGCCC,apparent Kd,[3],1460 nM
same,apparent Kd,[4],96.2 nM
CAACUGUGAGGAUAUGGUGAGUAGUGCCUGAGCGCUGCUCACCAGAAGGCACAUGAGGAUCACCCAUGUAUAAC,apparent Kd,[1],42.9 nM
same,apparent Kd,[2],176 nM
AAUGUGUGUGGAGGAUAUAUAACAUGACAACAAACACAUACAUGAGGAUCACCCAUGUCCCAUGUAUAGAAGGCCAUAUAUAUA,apparent Kd,[3],662 nM
same,apparent Kd,[4],618 nM
CGCAACUCAGAUCUUUUGAACAUGAGGAUCACCCAUGUAUUGAGAAGGAGGAAGAAGAGAGAUUCCUAGGAUAUCAGAGUUGCG,apparent Kd,[1],5.95 nM
same,apparent Kd,[2],5.81 nM
CGGUCGAUAUCAGGAUAUCGUUUAAUUACAUGAGGAUCACCCAUGUUGACAUGGAAUAUAACAUGCGAGAAGGGAUUACGAUCG,apparent Kd,[3],13.9 nM
same,apparent Kd,[4],9.85 nM
CGCCGCACCAGCCGGCGGCAGGGUCAGGAUAUACAUGAGGAUCACCCAUGUGAACGGUGCCCAAUGUAGAAGGGACGAAGAGAC,apparent Kd,[1],20.5 nM
same,apparent Kd,[2],32.6 nM
GUACAGUAGUGAGGAUAUACGAGAUCGAUAGAUCGGCGAUCCAUAUAUACAUGAGGAUCACCCAUGUAGAAGGCACUUCUGUAC,apparent Kd,[1],7.7 nM
same,apparent Kd,[2],104 nM
GUACUGUAGUGAGGAUAUACGAGAUCGAUAGAUCGGCGAUCCAUUAAUACAUGAGGAUCACCCAUGUAGAAGGCACUUCAGUAC,apparent Kd,[1],6.25 nM
same,apparent Kd,[2],78.4 nM
CGAUAUGAUAGAGGAUAUGUAAUACAUGAGGAUCACCCAUGUUACAUGGGAAUUAUAAAUAAUUAACAGAAGGCUAUUCUAUCG,apparent Kd,[1],63.8 nM
same,apparent Kd,[2],177 nM
AAAGAUGGAGGAUAUACAUGAGGAUCACCCAUGUAGAAAAAAAAUUGGGAAAAAGAAAGUAGAAGGCCAAAAAA,apparent Kd,[1],41 nM
same,apparent Kd,[2],91.1 nM
UUGGACGUCGUAGGCUAUGUAGGAUAUUCCUACAUGAGGAUCACCCAUGUUGACAUGGAAGAAGGACAGAAGGACGAUGUCCAU,apparent Kd,[3],173 nM
same,apparent Kd,[4],4.35 nM
AAGUCUGGACGAGGAUAUCAGUUGUAUCUGGCGUCAACAUGAGGAUCACCCAUGUUGCAAUAGGGUGAGAAGGCGUUUGGGCAA,apparent Kd,[3],41.6 nM
same,apparent Kd,[4],19.1 nM
UAGUAUCAACGAGGAUAUAAUAUGUUCAAUUUUUUAUAUUGUUUACAUGAGGAUCACCCAUGUUAUUAGAAGGCGUAUGGGAUU,apparent Kd,[3],61.8 nM
same,apparent Kd,[4],47.7 nM
ACGUGGAGUCCGCAACAGAACACACAGGAUAUGAGUGGGCACAUGAGGAUCACCCAUGUUACGGAUCAGAAGGGUGUGCUCAUG,apparent Kd,[3],449 nM
same,apparent Kd,[4],56.3 nM
AUAAAACAUGAGGAUCACCCAUGUCAACAAAGUCGAGGAUAUGGGCAAUUAAAAUAAGAACCAGAAGGCGAAUAAU,apparent Kd,[3],172 nM
same,apparent Kd,[4],39.8 nM
AGCUACGUUUCGUAGCAGUGUCAUCGAGAAGGCCCUUACAUGACAACAUGAGGAUCACCCAUGUGGGAGGAUAUCGAUGAUACA,apparent Kd,[3],11.4 nM
same,apparent Kd,[4],8.98 nM
CGUGCGUAUGUGAGGAUAUGCUGGUCCUUGGCUCGGCAGAAGGCACAUGAGGAUCACCCAUGUGGUGUCGUACA,apparent Kd,[1],78.2 nM
same,apparent Kd,[2],156 nM
UGUAAUUAGUAAGGAUAUACUAGUGAUUAGCUUGUAGAAGGUACAGUCUUAUGUAUAACAAAUUAACAUGAGGAUCACCCAUGU,apparent Kd,[3],10.2 nM
same,apparent Kd,[4],8.74 nM
CGAGUACAUGAGGAUCACCCAUGUAAUGAAUUGUCAGGAUAUGGAGAUUGAUGACAUGCGCCAGAAGGGACAUCUG,apparent Kd,[3],49.7 nM
same,apparent Kd,[4],40.8 nM
UUAACAUGAGGAUCACCCAUGUCGUGCAAGAUGAGUUCUGGUGAGGAUAUACAUGGUAAAGAACUGUAGAAGGCACUGGGUACA,apparent Kd,[3],290 nM
same,apparent Kd,[4],139 nM
UUUUUUUACUAGGAUAUCGCCGCCGAAAGGCGGCGAGAAGGAGUAACAUGAGGAUCACCCAUGUGUCCUUUUUU,apparent Kd,[1],21.9 nM
same,apparent Kd,[2],74.2 nM
UUUAUUUCGGCAGGAUAUACAUGUAUAUAUAUUUCUUCAUAUCUUAUUACAUGAGGAUCACCCAUGUAGAAGGGCCUUCUUCUC,apparent Kd,[1],65.6 nM
same,apparent Kd,[2],80.5 nM
CGCACUGAUAGAGGAUAUGUUGUACAUGAGGAUCACCCAUGUGUUUUUGUAUCAAUAUUUGUGAAACAGAAGGCUAUUAGUGCG,apparent Kd,[1],7.58 nM
same,apparent Kd,[2],5.65 nM
CUGAUGUUAGGAUAUCAGGUCACGCGCGAAGGCGCGCGGCAUGAGAAGGAACAUGAGGAUCACCCAUGUGACGA,apparent Kd,[1],42.8 nM
same,apparent Kd,[2],160 nM
UGAGCGACCACAGGAUAUACUUGGUAAGACCGAGUAGAAGGGUGGAAGAGCGUGCAGUGACAUGAGGAUCACCCAUGUGGUUGU,apparent Kd,[3],215 nM
same,apparent Kd,[4],77.5 nM
GGACGUCACAUCUACAUGAGGAUCACCCAUGUCUCUUGAUAUGAGGAUAUGUAUACGAAUCGUUUAUAGAAGGCAUGGACGUCC,apparent Kd,[3],286 nM
same,apparent Kd,[4],312 nM
AUACAUGAGGAUCACCCAUGUGGAUCACCCAUGUAAGAUGGUAGAAGGAUGUUAUUAUUAUUUUCAUAGGAUAUACUAUUUAGU,apparent Kd,[1],328 nM
same,apparent Kd,[2],408 nM
GUCCUACAUGAGGAUCACCCAUGUGAGGAUAUGUGGUUAGCUGCUAGGUAGUUAGUAUGCAGAAGGUACGUGAU,apparent Kd,[1],40.4 nM
same,apparent Kd,[2],41.9 nM
CGGGAGUCAGGAUAUACGGUCAUGUCGCCAGAUGUCAUGGUACAUGAGGAUCACCCAUGUAGAAGGGAGGAGAU,apparent Kd,[1],75.7 nM
same,apparent Kd,[2],136 nM
UGGUCAUGAUCAGGAUAUUAACAUGGGCUACAUUAAGAAGGGAUAGUGAGAUGCGAACUGAACGACAUGAGGAUCACCCAUGUA,apparent Kd,[3],51.9 nM
same,apparent Kd,[4],35.8 nM
